The source made the active and inactive calls. No cut-off for these calls is given here.
Assays:
[1] = molecular target: T1, 3',5'-cyclic-AMP phosphodiesterase 4B (Homo sapiens, UniProt Q07343); experiment: Inhibition of human recombinant PDE4B (152 to 564 amino acids) using cAMP as substrate after 30 mins by plate reader analysis
[2] = Permeability of the compound at pH 7.4 after 4 hrs by PAMPA; type: ADME; conditions: read-out: permeability
In short: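 Passive membrane permeability was measured by PAMPA at pH 7.4. The effective permeability coefficient Pe is reported in 10^-6 cm/sec.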

[3] = Octanol-phosphate buffer partition coefficient, log D of the compound at pH 7.4 after 12 hrs by shake flask method; type: physicochemical
[4] = Antiinflammatory activity in Balb/c mouse splenocytes assessed as LPS-induced TNF-alpha production after 18 to 24 hrs by AlphaLISA; type: functional, cell-based; conditions: Splenocyte
[5] = system: Mus musculus; experiment: Antiinflammatory activity in ip dosed BALB/c mouse assessed as inhibition of LPS-induced pulmonary neutrophilia administered 30 mins prior to LPS challenge measured after 4 to 5 hrs; type: functional; conditions: for ED50: read-out: ID50 (the source's name)
[6] = molecular target: T1, 3',5'-cyclic-AMP phosphodiesterase 4B; experiment: Inhibition of human recombinant PDE4B (152 to 564) using cAMP as substrate at 10 uM after 30 mins by plate reader analysis

T1 sequence (Q07343 whole entry, the tested form may be a part): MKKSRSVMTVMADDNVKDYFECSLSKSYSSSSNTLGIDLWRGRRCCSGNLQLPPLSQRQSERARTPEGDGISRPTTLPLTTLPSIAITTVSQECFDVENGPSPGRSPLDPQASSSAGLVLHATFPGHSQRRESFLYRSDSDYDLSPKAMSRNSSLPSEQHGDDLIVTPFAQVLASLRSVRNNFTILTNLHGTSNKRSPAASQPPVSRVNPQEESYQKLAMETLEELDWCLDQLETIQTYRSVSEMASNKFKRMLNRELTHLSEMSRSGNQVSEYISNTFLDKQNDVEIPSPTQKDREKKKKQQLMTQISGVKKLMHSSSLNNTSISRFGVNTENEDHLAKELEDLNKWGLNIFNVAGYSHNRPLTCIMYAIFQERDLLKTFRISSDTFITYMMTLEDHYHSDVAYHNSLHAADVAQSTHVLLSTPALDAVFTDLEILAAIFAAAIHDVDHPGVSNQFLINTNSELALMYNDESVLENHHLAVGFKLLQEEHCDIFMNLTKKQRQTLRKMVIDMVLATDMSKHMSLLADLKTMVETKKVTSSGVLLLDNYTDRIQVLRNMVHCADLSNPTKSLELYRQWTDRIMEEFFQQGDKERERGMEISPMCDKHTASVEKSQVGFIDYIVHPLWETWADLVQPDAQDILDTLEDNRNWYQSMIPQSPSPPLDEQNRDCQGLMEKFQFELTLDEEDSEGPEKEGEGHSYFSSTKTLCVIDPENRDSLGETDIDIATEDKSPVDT

O=C(O)CN1CCC(Nc2nc(-c3ccccc3)nc3c2CS(=O)(=O)C3)CC1
IC50 [1]: 3000 nM

O=C(O)Cc1ccc(Nc2nc(-c3ccccc3)nc3c2CS(=O)(=O)C3)cc1
Papp at 4 h [2]: < 2 ×10⁻⁶ cm/s | logD at 12 h [3]: 0.016 | IC50 [4]: 970 nM | IC50 [1]: 140 nM

O=C(O)Cc1ccc(Nc2nc(-c3ccccc3)nc3c2SCCC3)cc1
Papp at 4 h [2]: 15.5 ×10⁻⁶ cm/s | logD at 12 h [3]: 1.4 | IC50 [4]: 90 nM | IC50 [1]: 29 nM

O=C(Cc1ccc(Nc2nc(-c3ccccc3)nc3c2S(=O)(=O)CCC3)cc1)Nc1ccccc1
IC50 [4]: 18 nM | IC50 [1]: 43 nM

CC(C)CNC(=O)Cc1ccc(Nc2nc(-c3ccccc3)nc3c2S(=O)(=O)CCC3)cc1
IC50 [4]: 4.7 nM | IC50 [1]: 6.6 nM

O=C(O)CN1CCN(c2nc(-c3ccccc3)nc3c2CS(=O)(=O)C3)CC1
IC50 [1]: 5000 nM

CC(C)(C)NC(=O)Cc1ccc(Nc2nc(-c3ccccc3)nc3c2S(=O)(=O)CCC3)cc1
IC50 [4]: 8.5 nM | IC50 [1]: 11 nM

O=C(O)CCc1ccc(Nc2nc(-c3ccccc3)nc3c2CS(=O)(=O)C3)cc1
IC50 [1]: 800 nM

O=C(O)Cc1ccc(Nc2nc(-c3ccccc3)nc3c2CCCC3)cc1
IC50 [1]: 430 nM

CCCNC(=O)Cc1ccc(Nc2nc(-c3ccccc3)nc3c2S(=O)(=O)CCC3)cc1
ED50 [5]: 18 mg/kg | IC50 [4]: 9.8 nM | IC50 [1]: 7.5 nM

CNC(=O)Cc1ccc(Nc2nc(-c3ccccc3)nc3c2S(=O)(=O)CCC3)cc1
IC50 [4]: 35 nM | IC50 [1]: 27 nM

O=C(O)Cc1cccc(Nc2nc(-c3ccccc3)nc3c2CS(=O)(=O)C3)c1
IC50 [1]: 2500 nM

O=C(O)CC1CCN(c2nc(-c3ccccc3)nc3c2CS(=O)(=O)C3)CC1
IC50 [1]: 190 nM

O=C(O)Cc1ccc(Nc2nc(-c3ccccc3)nc3c2CCC3)cc1
IC50 [1]: 610 nM

NC(=O)Cc1ccc(Nc2nc(-c3ccccc3)nc3c2S(=O)(=O)CCC3)cc1
Papp at 4 h [2]: > 50 ×10⁻⁶ cm/s | logD at 12 h [3]: 2.9 | IC50 [4]: 8.5 nM | IC50 [1]: 16 nM

O=C(Nc1c(Cl)cncc1Cl)c1ccc(OC(F)F)c(OCC2CC2)c1 [ROFLUMILAST]
IC50 [4]: 1.2 nM

O=C(O)Cc1ccc(Nc2nc(-c3ccccc3)nc3c2COC3)cc1
IC50 [1]: 2200 nM

O=C(O)Cc1ccc(Nc2nc(-c3ccccc3)nc3c2S(=O)(=O)CCC3)cc1
Papp at 4 h [2]: 5.8 ×10⁻⁶ cm/s | logD at 12 h [3]: 0.43 | IC50 [4]: 390 nM | IC50 [1]: 25 nM

CCCCNC(=O)Cc1ccc(Nc2nc(-c3ccccc3)nc3c2S(=O)(=O)CCC3)cc1
ED50 [5]: 23 mg/kg | IC50 [4]: 13 nM | IC50 [1]: 22 nM

O=C(O)Cc1ccc(Nc2nc(-c3ccccc3)nc3c2CCCCC3)cc1
inhibition [6]: 35%

O=C(O)CC1CCN(c2nc(-c3ccccc3)nc3c2CSC3)CC1
IC50 [1]: 150 nM

O=C(O)Cc1ccc(Nc2nc(-c3ccccc3)nc3c2CSC3)cc1
Papp at 4 h [2]: 13.3 ×10⁻⁶ cm/s | logD at 12 h [3]: 1.3 | IC50 [4]: 220 nM | IC50 [1]: 29 nM

O=C(O)Cc1ccc(Nc2nc(-c3ccccc3)nc3c2S(=O)(=O)CC3)cc1
IC50 [4]: > 10000 nM | IC50 [1]: 280 nM

O=C(O)Cc1ccc(Nc2nc(-c3ccccc3)nc3c2CCS(=O)(=O)C3)cc1
Papp at 4 h [2]: < 2 ×10⁻⁶ cm/s | logD at 12 h [3]: -0.45 | IC50 [4]: > 10000 nM | IC50 [1]: 28 nM

O=C(O)Cc1ccc(Nc2nc(-c3ccccc3)nc3sccc23)cc1
IC50 [1]: 230 nM

O=C(O)Cc1ccc(Nc2nc(-c3ccccc3)nc3c2CS(=O)(=O)CC3)cc1
IC50 [1]: 7900 nM

O=C(O)Cc1ccc(Nc2nc(-c3ccccc3)nc3ccccc23)cc1
IC50 [1]: 480 nM

CN(C)C(=O)Cc1ccc(Nc2nc(-c3ccccc3)nc3c2S(=O)(=O)CCC3)cc1
IC50 [4]: 17 nM | IC50 [1]: 33 nM

O=C(O)Cc1ccc(Nc2nc(-c3ccccc3)nc3ncccc23)cc1
inhibition [6]: 14%

CC(C)(C)CNC(=O)Cc1ccc(Nc2nc(-c3ccccc3)nc3c2S(=O)(=O)CCC3)cc1
Activity [5]: inactive | IC50 [4]: 0.8 nM | IC50 [1]: 4.7 nM
